# According to ChEMBL document CHEMBL1949556, “Design and synthesis of boronic acid inhibitors of endothelial lipase” (Bioorg Med Chem Lett, 2012):
# Molecular target: T1, Endothelial lipase (Homo sapiens, UniProt Q9Y5X9)
# T1 sequence (Q9Y5X9 whole entry): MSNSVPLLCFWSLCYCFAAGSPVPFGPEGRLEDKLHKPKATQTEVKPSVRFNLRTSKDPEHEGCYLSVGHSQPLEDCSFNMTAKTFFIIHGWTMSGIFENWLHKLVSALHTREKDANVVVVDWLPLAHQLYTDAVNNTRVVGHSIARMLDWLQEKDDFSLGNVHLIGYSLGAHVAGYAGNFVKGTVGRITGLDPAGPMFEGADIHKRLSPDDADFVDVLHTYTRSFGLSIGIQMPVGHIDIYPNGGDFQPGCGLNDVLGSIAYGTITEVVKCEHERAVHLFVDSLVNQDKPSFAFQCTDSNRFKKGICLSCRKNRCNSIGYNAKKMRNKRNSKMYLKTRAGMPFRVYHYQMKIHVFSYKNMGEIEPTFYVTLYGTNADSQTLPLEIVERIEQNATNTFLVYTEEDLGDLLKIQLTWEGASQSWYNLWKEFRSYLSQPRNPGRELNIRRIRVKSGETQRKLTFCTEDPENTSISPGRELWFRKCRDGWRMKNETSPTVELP
# Assay: Inhibition of human endothelial lipase expressed using recombinant adenovirus using glycerol-tri[9,10(n)-3H]oleate after 1 hr by vesicle assay
# In short: (§1)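 Vesicle (interfacial catalysis) substrate system; IC50 taken as mean of two independent experiments, each run in duplicate.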
row,Compound,IC50 [nM]
1,CCCCCc1cccc(B(O)O)c1,12800
2,CC1(C)OB(c2ccc(-c3ccco3)cc2)OC1(C)C,1900
3,CCCCCCCCCCCc1ccc(B(O)O)cc1,2000
4,CCCCCCCc1ccc(B(O)O)cc1,1700
5,CC1(C)OB(c2ccc(-c3ccoc3)cc2)OC1(C)C,2800
6,CC1(C)OB(c2ccc(-c3ccsc3)cc2)OC1(C)C,1300
7,CC1(C)OB(c2ccc(-c3ccc(F)cc3)cc2)OC1(C)C,1600

# Molecular target: T2, Lipoprotein lipase (Homo sapiens, UniProt P06858)
# T2 sequence (P06858 whole entry): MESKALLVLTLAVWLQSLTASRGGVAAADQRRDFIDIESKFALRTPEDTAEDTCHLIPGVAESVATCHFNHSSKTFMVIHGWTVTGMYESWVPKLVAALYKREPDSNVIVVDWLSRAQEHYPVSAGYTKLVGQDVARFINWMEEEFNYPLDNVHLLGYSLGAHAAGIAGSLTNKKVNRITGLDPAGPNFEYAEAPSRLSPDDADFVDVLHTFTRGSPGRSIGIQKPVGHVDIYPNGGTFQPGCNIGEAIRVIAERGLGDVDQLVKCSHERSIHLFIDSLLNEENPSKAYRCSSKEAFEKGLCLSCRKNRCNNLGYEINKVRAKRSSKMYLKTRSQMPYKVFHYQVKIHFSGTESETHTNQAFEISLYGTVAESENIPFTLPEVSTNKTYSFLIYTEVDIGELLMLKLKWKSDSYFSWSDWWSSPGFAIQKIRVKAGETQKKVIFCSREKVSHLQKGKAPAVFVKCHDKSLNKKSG
# Assay: Inhibition of human lipoprotein lipase expressed in HEK293 cells using bis-BD-PC and mono-BD-TG as substrate incubated for 10 mins prior to substrate addition by micelle assay
# In short: (§2)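 Detergent micelle system, which removes interfacial catalysis and gives direct access to the active site; IC50 taken as mean of two independent experiments, each run in duplicate.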
row,Compound,IC50 [µM]
1,CCCCCc1cccc(B(O)O)c1,85
2,CC1(C)OB(c2ccc(-c3ccco3)cc2)OC1(C)C,35
3,CCCCCCCCCCCc1ccc(B(O)O)cc1,1.5
4,CCCCCCCc1ccc(B(O)O)cc1,9
5,CCc1ccc(B(O)O)cc1,20
6,CC1(C)OB(c2ccc(-c3ccoc3)cc2)OC1(C)C,33
7,Cc1ccc(B(O)O)cc1 [TOLYL BORONIC ACID],25
8,CC1(C)OB(c2ccc(-c3ccsc3)cc2)OC1(C)C,36
9,CC1(C)OB(c2ccc(-c3ccc(F)cc3)cc2)OC1(C)C,33

# Organism: Homo sapiens
# Assay: Selectivity ratio of IC50 for human lipoprotein lipase to IC50 for human endothelial lipase by vesicle assay
# In short: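 Ratio of lipoprotein lipase IC50 to endothelial lipase IC50, both from vesicle assays; unitless.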
row,Compound,Ratio IC50
1,CCCCCc1cccc(B(O)O)c1,4
2,CC1(C)OB(c2ccc(-c3ccco3)cc2)OC1(C)C,5
3,CCCCCCCCCCCc1ccc(B(O)O)cc1,25
4,CCCCCCCc1ccc(B(O)O)cc1,18
5,CCc1ccc(B(O)O)cc1,0.3
6,CC1(C)OB(c2ccc(-c3ccoc3)cc2)OC1(C)C,5.4
7,Cc1ccc(B(O)O)cc1 [TOLYL BORONIC ACID],0.5
8,CC1(C)OB(c2ccc(-c3ccsc3)cc2)OC1(C)C,10
9,CC1(C)OB(c2ccc(-c3ccc(F)cc3)cc2)OC1(C)C,34

# Molecular target: T2, Lipoprotein lipase
# Assay: Inhibition of human lipoprotein lipase expressed using recombinant adenovirus using glycerol-tri[9,10(n)-3H]oleate after 1 hr by vesicle assay
# In short: as §1
row,Compound,IC50 [µM]
1,CCCCCc1cccc(B(O)O)c1,50
2,CC1(C)OB(c2ccc(-c3ccco3)cc2)OC1(C)C,9.6
3,CCCCCCCCCCCc1ccc(B(O)O)cc1,50
4,CCCCCCCc1ccc(B(O)O)cc1,30
5,CCc1ccc(B(O)O)cc1,9
6,CC1(C)OB(c2ccc(-c3ccoc3)cc2)OC1(C)C,15
7,Cc1ccc(B(O)O)cc1 [TOLYL BORONIC ACID],9
8,CC1(C)OB(c2ccc(-c3ccsc3)cc2)OC1(C)C,13
9,CC1(C)OB(c2ccc(-c3ccc(F)cc3)cc2)OC1(C)C,55

# Molecular target: T3, Lipoprotein lipase (Homo sapiens) (UniProt P06858)
# T3 sequence (whole entry): T2 sequence (P06858 whole entry)
# Assay: Inhibition of human lipoprotein lipase expressed using recombinant adenovirus using glycerol-tri[9,10(n)-3H]oleate at 50 uM after 1 hr by vesicle assay
# In short: (§3)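 Vesicle-based substrate system with the test agent at a single 50 μM concentration; percent inhibition of lipase activity reported.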
row,Compound,inhibition [%]
1,CCCCCCCCCCCCCCCC#N,14
2,CCCCCCCCCCCCCCCC(=O)CCl,-10
3,CCCCCCCCCCCCCCCB(O)O,63
4,CCCCCCCCCCCCCCCC(=O)C(F)(F)F,14
5,CCCCCCCCCCCCCCCC=O,-1
6,CCCCCCCCCCCCCCCC(=O)C=[N+]=[N-],20

# Organism: Homo sapiens
# Assay: Selectivity ratio of IC50 for human lipoprotein lipase by micelle assay to IC50 for human endothelial lipase by micelle assay
# In short: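 Ratio of lipoprotein lipase IC50 to endothelial lipase IC50, both from micelle assays; unitless.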
row,Compound,Ratio IC50
1,CCCCCc1cccc(B(O)O)c1,3.8
2,CC1(C)OB(c2ccc(-c3ccco3)cc2)OC1(C)C,27
3,CCCCCCCCCCCc1ccc(B(O)O)cc1,7.5
4,CCCCCCCc1ccc(B(O)O)cc1,28
5,CCc1ccc(B(O)O)cc1,1
6,CC1(C)OB(c2ccc(-c3ccoc3)cc2)OC1(C)C,11
7,Cc1ccc(B(O)O)cc1 [TOLYL BORONIC ACID],1.1
8,CC1(C)OB(c2ccc(-c3ccsc3)cc2)OC1(C)C,12
9,CC1(C)OB(c2ccc(-c3ccc(F)cc3)cc2)OC1(C)C,30

# Molecular target: T1, Endothelial lipase
# Assay: Inhibition of human endothelial lipase overexpressed in HUVEC cells using bis-BD-PC and mono-BD-TG as substrate incubated for 10 mins prior to substrate addition by micelle assay
# Assay type: cell-based
# In short: as §2
row,Compound,IC50 [nM]
1,CCCCCc1cccc(B(O)O)c1,22000
2,CC1(C)OB(c2ccc(-c3ccco3)cc2)OC1(C)C,1300
3,CCCCCCCCCCCc1ccc(B(O)O)cc1,200
4,CCCCCCCc1ccc(B(O)O)cc1,320
5,CCc1ccc(B(O)O)cc1,19000
6,CC1(C)OB(c2ccc(-c3ccoc3)cc2)OC1(C)C,2900
7,Cc1ccc(B(O)O)cc1 [TOLYL BORONIC ACID],22000
8,CC1(C)OB(c2ccc(-c3ccsc3)cc2)OC1(C)C,3100
9,CC1(C)OB(c2ccc(-c3ccc(F)cc3)cc2)OC1(C)C,1100

# Molecular target: T4, Endothelial lipase (Homo sapiens) (UniProt Q9Y5X9)
# T4 sequence (whole entry): T1 sequence (Q9Y5X9 whole entry)
# Assay: Inhibition of human endothelial lipase expressed using recombinant adenovirus using glycerol-tri[9,10(n)-3H]oleate at 50 uM after 1 hr by vesicle assay
# In short: as §3
row,Compound,inhibition [%]
1,CCCCCCCCCCCCCCCC#N,4
2,CCCCCCCCCCCCCCCC(=O)CCl,10
3,CCCCCCCCCCCCCCCB(O)O,90
4,CCCCCCCCCCCCCCCC(=O)C(F)(F)F,56
5,CCCCCCCCCCCCCCCC=O,7
